IC50, Activity and EC50 data for 25 compounds are collected here from ChEMBL document CHEMBL3875172, “Evaluation of the anti-malarial activity and cytotoxicity of 2,4-diamino-pyrimidine-based kinase inhibitors” (Eur J Med Chem, 2016).

pIC50: −log10 of the molar value.

In data set [1] the test system is Plasmodium falciparum. Description: Antimalarial activity against multidrug-resistant Plasmodium falciparum K1 infected human erythrocytes assessed as reduction in parasite viability after 24 hrs by [3H]-hypoxanthine incorporation assay. It counts as functional. In a few lines:
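K1 parasites cultured in RPMI-1640 with 25 mM HEPES, 25 mM NaHCO3, 10% […] human serum and erythrocytes at 37 C, 3% CO2. Early ring-stage culture (1% parasitemia, 1.5% Hct) was exposed to compounds in duplicate for 24 h, then [3H]hypoxanthine was added for a further 18-20 h. Incorporation was scintillation-counted, and IC50 (50% growth reduction) was taken from fitted curves. The vehicle was 0.5% DMSO.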

Data set [2] can be described thus: Cytotoxicity against African green monkey Vero cells at 10 uM after 4 days by fluorescence assay. The conditions noted are these: chlorocebus sabaeus, 96 h. It counts as toxicity, cell-based. An outline of the steps: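 GFP-expressing Vero cells (stably transfected with pEGFP-N1), maintained in MEM with 10% heat-inactivated FBS, L-glutamine, pyruvate and geneticin. Seeded at 3.3 × 10^4 cells/ml onto compound at […] (so in the source), then incubated 4 days at 37 °C, 5% CO2. Read by bottom fluorescence (ex 530/em 590 nm) as percent cytotoxicity. Ellipticine positive control; 0.5% DMSO negative control.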

Data set [3] concerns Plasmodium falciparum. Briefly: Antimalarial activity against Plasmodium falciparum 3D7 by high throughput screening assay. Format: functional.
The nature of data set [4]: Cytotoxicity against human HepG2 cells at 10uM. The conditions noted are these: hepg2, 10 µM. It counts as toxicity, cell-based.
Data set [5] is described as follows: Cytotoxicity against African green monkey Vero cells after 72 hrs by MTT assay. It counts as toxicity, cell-based, Chlorocebus sabaeus. An outline of the steps:
(§1)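 Dose-response MTT assay in cells grown in DMEM with 10% FBS, penicillin and streptomycin at 37 °C, 5% CO2. Cells were precultured 16–18 h, then exposed to compound for 72 h. MTT was added for 3 h, formazan dissolved in DMSO, and absorbance read at 570 nm. Gefitinib positive control; 0.5% DMSO negative control.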

The nature of data set [6]: Cytotoxicity against human A549 cells after 72 hrs by MTT assay. It counts as toxicity, cell-based. An outline of the steps:
as §1
For orientation: Tetrazolium assays rely on reduction of a dye to a coloured formazan, in cell work by metabolically active cells.

The target of data set [7] is Tyrosine-protein kinase JAK2 (Homo sapiens, UniProt O60674). Description: Inhibition of human JAK2 using poly (Glu:Tyr) as substrate. An outline of the steps: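 Antibody Beacon tyrosine kinase fluorescence assay, run as for EGFR. Reaction held 10 ng JAK2 enzyme, 0.1 mg/ml poly(Glu:Tyr) and 0.1 mg/ml ATP.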
Sequence of Tyrosine-protein kinase JAK2 (O60674 whole entry): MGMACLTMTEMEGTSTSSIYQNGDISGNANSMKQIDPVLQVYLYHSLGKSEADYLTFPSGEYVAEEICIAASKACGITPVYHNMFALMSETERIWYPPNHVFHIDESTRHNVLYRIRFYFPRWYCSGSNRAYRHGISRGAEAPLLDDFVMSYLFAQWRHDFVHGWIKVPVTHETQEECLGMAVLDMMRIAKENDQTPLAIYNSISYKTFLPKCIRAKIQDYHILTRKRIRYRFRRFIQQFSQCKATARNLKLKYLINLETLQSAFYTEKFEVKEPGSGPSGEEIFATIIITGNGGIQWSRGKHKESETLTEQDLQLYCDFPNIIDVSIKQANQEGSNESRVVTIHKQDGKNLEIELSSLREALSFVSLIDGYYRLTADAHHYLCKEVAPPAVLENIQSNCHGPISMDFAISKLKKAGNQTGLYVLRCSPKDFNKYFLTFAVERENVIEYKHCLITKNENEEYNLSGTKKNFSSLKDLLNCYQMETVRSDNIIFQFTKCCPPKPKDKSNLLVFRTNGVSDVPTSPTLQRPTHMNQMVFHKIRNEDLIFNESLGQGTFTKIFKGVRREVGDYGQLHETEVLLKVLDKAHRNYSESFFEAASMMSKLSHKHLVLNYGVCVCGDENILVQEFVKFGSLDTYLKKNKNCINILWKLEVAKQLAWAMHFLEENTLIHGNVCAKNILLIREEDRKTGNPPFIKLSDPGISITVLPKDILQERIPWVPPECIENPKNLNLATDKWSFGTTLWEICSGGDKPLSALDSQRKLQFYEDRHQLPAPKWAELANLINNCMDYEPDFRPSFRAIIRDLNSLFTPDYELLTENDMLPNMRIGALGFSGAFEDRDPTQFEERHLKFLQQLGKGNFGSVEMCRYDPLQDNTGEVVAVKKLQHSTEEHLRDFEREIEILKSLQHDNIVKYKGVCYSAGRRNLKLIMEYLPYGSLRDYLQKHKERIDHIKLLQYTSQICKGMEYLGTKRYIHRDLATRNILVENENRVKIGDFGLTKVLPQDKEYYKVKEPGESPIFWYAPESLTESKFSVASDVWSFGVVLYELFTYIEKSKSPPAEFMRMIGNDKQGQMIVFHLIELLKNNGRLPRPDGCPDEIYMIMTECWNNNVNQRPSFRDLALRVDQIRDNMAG
In data set [8] the target is T1, Tyrosine-protein kinase JAK3 (Homo sapiens, UniProt P52333).
T1 sequence (P52333 whole entry): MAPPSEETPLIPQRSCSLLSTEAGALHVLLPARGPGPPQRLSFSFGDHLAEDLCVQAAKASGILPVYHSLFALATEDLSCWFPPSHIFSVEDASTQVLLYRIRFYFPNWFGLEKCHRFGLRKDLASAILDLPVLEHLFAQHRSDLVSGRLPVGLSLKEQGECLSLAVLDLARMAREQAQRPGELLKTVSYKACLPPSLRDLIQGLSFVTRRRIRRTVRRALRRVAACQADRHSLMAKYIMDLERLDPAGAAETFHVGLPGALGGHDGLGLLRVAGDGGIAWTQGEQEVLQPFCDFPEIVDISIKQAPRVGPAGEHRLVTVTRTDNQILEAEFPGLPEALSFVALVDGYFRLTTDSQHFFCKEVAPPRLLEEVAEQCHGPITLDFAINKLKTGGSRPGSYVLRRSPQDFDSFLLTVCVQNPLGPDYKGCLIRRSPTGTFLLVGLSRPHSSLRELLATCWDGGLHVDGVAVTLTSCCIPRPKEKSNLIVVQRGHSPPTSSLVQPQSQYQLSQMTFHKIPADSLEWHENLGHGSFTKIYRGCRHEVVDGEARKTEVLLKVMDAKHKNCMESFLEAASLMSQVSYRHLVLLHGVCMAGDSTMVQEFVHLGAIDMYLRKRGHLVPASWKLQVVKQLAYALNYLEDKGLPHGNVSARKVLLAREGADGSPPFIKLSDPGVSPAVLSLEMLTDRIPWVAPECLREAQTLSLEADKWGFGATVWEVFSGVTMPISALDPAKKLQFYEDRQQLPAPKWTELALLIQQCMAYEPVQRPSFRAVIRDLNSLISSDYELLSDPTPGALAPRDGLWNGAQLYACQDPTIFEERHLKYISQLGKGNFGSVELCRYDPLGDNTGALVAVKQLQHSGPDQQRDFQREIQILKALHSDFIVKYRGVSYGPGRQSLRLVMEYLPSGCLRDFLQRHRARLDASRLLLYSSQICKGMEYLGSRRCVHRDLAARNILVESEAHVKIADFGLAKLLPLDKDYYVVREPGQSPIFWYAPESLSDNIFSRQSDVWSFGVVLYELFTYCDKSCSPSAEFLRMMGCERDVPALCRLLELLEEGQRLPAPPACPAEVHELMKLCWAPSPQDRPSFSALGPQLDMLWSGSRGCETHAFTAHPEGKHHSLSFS
Briefly: Inhibition of human JAK3 using poly (Glu:Tyr) as substrate. In a few lines:
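Antibody Beacon tyrosine kinase fluorescence assay, run as for EGFR. Reaction held 3 ng JAK3 enzyme, 0.1 mg/ml poly(Glu:Tyr) and 0.1 mg/ml ATP.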

Data set [9] deals with Epidermal growth factor receptor (Homo sapiens, UniProt P00533). Briefly: Inhibition of human EGFR using poly (Glu:Tyr) as substrate measured for 1.5 hrs by oregon green 488 dye-based fluorescence assay.
Sequence of Epidermal growth factor receptor (P00533 whole entry): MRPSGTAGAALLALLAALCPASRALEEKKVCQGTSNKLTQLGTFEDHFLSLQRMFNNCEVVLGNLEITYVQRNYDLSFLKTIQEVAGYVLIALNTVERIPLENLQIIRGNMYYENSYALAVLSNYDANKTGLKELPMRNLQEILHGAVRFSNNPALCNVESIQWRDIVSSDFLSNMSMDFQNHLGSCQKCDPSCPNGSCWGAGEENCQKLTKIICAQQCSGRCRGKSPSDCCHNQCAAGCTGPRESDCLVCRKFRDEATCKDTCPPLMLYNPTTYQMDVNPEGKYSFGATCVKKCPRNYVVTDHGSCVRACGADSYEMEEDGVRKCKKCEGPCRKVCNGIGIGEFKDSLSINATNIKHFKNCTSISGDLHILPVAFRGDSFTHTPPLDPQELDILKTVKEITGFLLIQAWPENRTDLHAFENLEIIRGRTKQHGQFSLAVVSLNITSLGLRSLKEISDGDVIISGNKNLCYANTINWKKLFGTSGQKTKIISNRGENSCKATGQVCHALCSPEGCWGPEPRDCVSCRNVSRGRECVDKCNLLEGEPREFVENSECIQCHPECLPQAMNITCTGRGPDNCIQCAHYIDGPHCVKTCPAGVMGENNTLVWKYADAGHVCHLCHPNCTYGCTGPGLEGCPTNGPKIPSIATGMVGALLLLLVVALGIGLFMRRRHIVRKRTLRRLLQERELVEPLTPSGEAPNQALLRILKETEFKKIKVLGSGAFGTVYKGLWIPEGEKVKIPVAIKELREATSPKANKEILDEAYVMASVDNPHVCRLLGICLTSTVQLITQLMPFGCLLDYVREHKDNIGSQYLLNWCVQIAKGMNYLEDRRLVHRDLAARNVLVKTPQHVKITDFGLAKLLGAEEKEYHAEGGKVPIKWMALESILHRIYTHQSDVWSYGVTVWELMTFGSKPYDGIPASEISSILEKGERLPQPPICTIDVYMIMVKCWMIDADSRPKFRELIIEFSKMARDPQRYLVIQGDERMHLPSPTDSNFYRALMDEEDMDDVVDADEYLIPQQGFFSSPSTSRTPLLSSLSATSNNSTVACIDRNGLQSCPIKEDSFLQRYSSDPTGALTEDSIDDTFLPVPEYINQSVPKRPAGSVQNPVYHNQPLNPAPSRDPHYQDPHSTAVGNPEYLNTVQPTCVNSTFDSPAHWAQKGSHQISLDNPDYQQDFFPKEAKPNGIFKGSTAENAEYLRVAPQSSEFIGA

As to `C[C@H]1[C@@H](O)O[C@@H]2O[C@@]3(C)CC[C@H]4[C@H](C)CC[C@@H]1[C@@]24OO3` [ARTENIMOL], the pIC50 (as a rule, the IC50 on a negative log10 scale, so that one unit is a factor of ten) in data set [1] was 8.60.

`c1cc(Nc2ccc(N3CCOCC3)cc2)nc(Nc2ccc(N3CCOCC3)cc2)n1`: the Activity in [2] was determined as 25%.

On to `CNC(=O)c1cnc(Nc2ccc(N3CCOCC3)cc2)nc1Nc1cccc(OC(C)C)c1`, for which, in data set [3], the pIC50 is 6.12. Besides, the Activity in [4] worked out at 19%.

Regarding `Cc1cc(Nc2nccc(Nc3cccc(S(N)(=O)=O)c3)n2)ccc1N1CCN(C)CC1`, the pIC50 was 5.41 in data set [1], 6.90 in data set [7], 5.39 in data set [8] and less than 3.82 in data set [9]. Moreover, in data set [2], the Activity is 66%. The EC50 (commonly the concentration giving half of the maximal effect) at 72 h in [5] was more than 100 µM; in data set [6], 4.2 µM.

Consider `CCN(CC)CCCC(C)Nc1ccnc2cc(Cl)ccc12` (stereo not drawn) [CHLOROQUINE], for which the Activity in [2] stood at 45%.

For the compound `Cc1cccc(Nc2ccnc(Nc3ccc(N4CCN(C)CC4)cc3)n2)c1`, the pIC50 in data set [1] was 6.37; in data set [7] it was 6.85; in [8], 5.68; in [9], 4.96. In data set [2], the Activity is 94%. In addition, the EC50 at 72 h in [5] was 1 µM; in [6] it was 7.1 µM.

With `Cc1cc(Nc2nccc(Nc3ccccc3C(N)=O)n2)ccc1N1CCN(C)CC1`, in data set [1], the pIC50 was 5.97. In data set [2], this compound had an Activity of 92%.

Take `CN1CCN(c2ccc(Nc3ncc(C#N)c(Nc4ccccc4C(N)=O)n3)cc2)CC1`: the pIC50 in data set [3] is 7.40. Moreover, the Activity in [4] amounted to 43%.

`Cc1cccc(Nc2ccnc(Nc3ccc(N4CCN(C)CC4)c(C)c3)n2)c1`: the pIC50 was 6.19 in data set [1], 7.30 in data set [7], 5.74 in data set [8] and less than 3.82 in data set [9]. Besides, the Activity in data set [2] was found to be 94%. Further, the EC50 at 72 h in data set [5] came to 2 µM; in [6], 3.5 µM.

Consider `Cc1cc(Nc2nc(Nc3cccc(S(N)(=O)=O)c3)ncc2C#N)ccc1N1CCN(C)CC1`, for which the Activity in data set [2] is given as 33%.

In the case of `NC(=O)c1ccccc1Nc1ccnc(Nc2ccc(N3CCOCC3)cc2)n1`, in data set [1], the pIC50 is 5.36. Moreover, the Activity in [2] came out at 68%.

For the compound `Cc1cc(Nc2ncc(C#N)c(Nc3ccccc3C(N)=O)n2)ccc1N1CCN(C)CC1`, the pIC50 was 8.05 in data set [3] and 5.41 in data set [1]. Moreover, the results for the Activity in [4] and in data set [2] were 99% and 94%, respectively.

Take `Cc1cccc(Nc2ccnc(Nc3cccc(C)c3)n2)c1`: the Activity in data set [2] was determined as 94%.

For the compound `Cc1cc(Nc2ncc(C#N)c(Nc3cccc(S(N)(=O)=O)c3)n2)ccc1N1CCN(C)CC1`, the pIC50 in data set [1] was 5.25. The same compound had an Activity in [2] of 94%.

On to `Cc1cc(Nc2ncc(C#N)c(Nc3cccc(S(C)(=O)=O)c3)n2)ccc1N1CCN(C)CC1`, for which the pIC50 in data set [1] was 5.33. Also, the Activity in [2] came to 92%.

In the case of `Cc1cccc(Nc2ncc(C#N)c(Nc3cccc(C)c3)n2)c1`, in [2], the Activity is reported as 40%.

As for `COc1cnc(Nc2ccc(N3CCN(C)CC3)c(C)c2)nc1Nc1cccc(S(N)(=O)=O)c1`, the pIC50 in [1] was 5.28. This compound also gave an Activity in data set [2] of 88%.

As to `CNC(=O)c1cnc(Nc2ccc(N3CCN(C)CC3)cc2)nc1Nc1cccc([N+](=O)[O-])c1`, the negative-log IC50 (pIC50) in data set [3] is 6.86. Further, the Activity in data set [4] turned out to be 16%.

Consider `Cc1cccc(Nc2ccnc(Nc3ccc(N4CCOCC4)cc3)n2)c1`, for which the Activity in data set [2] stood at 74%.

Take `O[C@@H](c1cc(C(F)(F)F)nc2c(C(F)(F)F)cccc12)[C@H]1CCCCN1` [(S,R)-MEFLOQUINE]: in [1], the pIC50 was 7.15.

As for `CN1CCN(c2ccc(Nc3nccc(Nc4cccc(S(N)(=O)=O)c4)n3)cc2)CC1`, the negative-log IC50 (pIC50) in data set [1] was 5.14. Besides, the Activity in data set [2] turned out to be 80%.

`Cc1cc(Nc2ncc(C#N)c(Nc3cccc(S(=O)(=O)NC(C)(C)C)c3)n2)ccc1N1CCN(C)CC1`: the pIC50 in [1] is 5.34; in [7], less than 4.00; in data set [8], less than 4.00; in [9], less than 3.82. Further, the Activity in [2] stood at 31%. Besides, the EC50 at 72 h in [5] is 45.4 µM; in data set [6], more than 100 µM.

`Cc1cccc(Nc2ncc(C(N)=O)c(Nc3cccc(C)c3)n2)c1` returned an Activity in [2] of 96%.

With `NS(=O)(=O)c1cccc(Nc2ccnc(Nc3ccc(N4CCOCC4)cc3)n2)c1`, the pIC50 was 5.05 in data set [1], 6.89 in [7], 5.15 in data set [8] and less than 4.00 in data set [9]. Also, the Activity in [2] was found to be 35%. For the same compound, the EC50 at 72 h amounted to 37 µM in data set [5] and 9.4 µM in [6].

As for `CN1CCN(c2ccc(Nc3nccc(Nc4ccccc4C(N)=O)n3)cc2)CC1`, in [1], the negative-log IC50 (pIC50) is 5.82. Besides, in [2], the Activity came to 91%.
